Screening data deposited in PubChem by Sanford-Burnham Center for Chemical Genomics.
A selection follows.
Apaf-1 act – activates human Apaf-1 apoptosome; O14727; Apaf-1 apoptosome caspase-3 activation, DEVD-Rh110 fluorescence; stronger effect = lower value; activity change, negative = activation, % at 20 µM; actives 0.31% (n = 330,000);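 active = activity change at or below -40% at 20 µM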
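Material: reconstituted apoptosome of Apaf-1, cytochrome c, caspase-9, procaspase-3; times: 30 min preincubation, 50 min reaction, room temperature; measured by: fluorescence, 540 nm emission, 480 nm excitation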
Rh110 interf act – interferes with Rh110 fluorescence, flagging false Apaf-1 activators | shares compounds with Apaf-1 act | Rh110 fluorescence interference, quenched caspase reaction, Ex480/Em540 | fluorescence interference (activity change), % at 20 µM, hits read low | 980 tested, under 10 active | AID 504616;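 active = mean activity change at or below -40% when tested at 20 µM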
Apaf-1 act conf – confirmation of human Apaf-1 activators; shares compounds with Apaf-1 act; reconstituted apoptosome caspase-3 activity, DEVD-Rh110 fluorescence; stronger effect = lower value; activity change, negative = activation, % at 20 µM; actives 5% (n = 980);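 active = mean activity change at or below -40%, meaning activation of 40% or more, at 20 µM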
Fluor interf act – shows fluorescence interference in the Apaf-1 activator assay format; EC50, µM; shares compounds with Apaf-1 act; AID 588592; 55 tested, under 10 active; fluorescence interference counterscreen; call rule not given here
A number is an active result; n = inactive; x = no result shown.

SMILES | Apaf-1 act | Rh110 interf act | Apaf-1 act conf | others
C#CCOCCOCCOCCNc1nc(N2CCN(C(=O)CCCCCCCCCCNC(=O)[C@H](CCCCN)n3cc(C)nn3)CC2)nc(N2CCN(C(=O)CCCCCCCCCCNC(=O)[C@H](CCCCN)n3cc(CCCC(=O)O)nn3)CC2)n1 | n | x | x
O=C1C(=O)c2ccc(-c3ccccc3)cc2-c2ccccc21 | n | x | x
C#CCOCCOCCOCCNc1nc(N2CCN(C(=O)CCCCCCCCCCNC(=O)[C@H]([C@@H](C)CC)n3cc(CCCCCN)nn3)CC2)nc(N2CCN(C(=O)CCCCCCCCCCNC(=O)[C@H]([C@@H](C)CC)n3cc(CCCCN=C(N)N)nn3)CC2)n1 | n | x | x
COc1ccc(C2c3sc(=O)[nH]c3SC3C(=O)N(c4ccccc4)C(=O)C32)cc1 (stereo not given) | -177.8 | n | n
Cc1sc2ncnc(N3CCC(C(=O)Nc4ccc(Cl)c(Cl)c4)CC3)c2c1C | n | x | x
N#Cc1c(N)n(CCOC(=O)c2cccc(Br)c2)c2nc3ccccc3nc12 | n | x | x
CN1CCN(CCCNC(=O)c2cc3c(-c4ccc(Cl)cc4)nn(C)c3s2)CC1 | n | x | x
CC(=O)c1cc(O)c2ccccc2c1O | n | x | x
COc1cccc(-c2sc3ccc(OC)cc3c2-c2ccc(OCCN(C)C)cc2)c1 | n | x | x
CCCCCCSc1ccc([C@@H]2[C@H]3C(=O)N(CC)C(=O)[C@H]3[C@]3(C(=O)OC)CCCN23)cc1 | -224.6 | n | n
CCOC(=O)c1cnc2ccc(C)cc2c1Nc1ccc(N2CCOCC2)cc1 | n | x | x
COc1ccc(C(=O)NCC(=O)OCc2ccc([N+](=O)[O-])cc2)cc1 | -69.9 | n | n
COn1c2c(c3c4nonc4ccc31)CCCC2 | n | x | x | Fluor interf act=n
Cc1cc2cc(CNC(=O)c3ccc(S(=O)(=O)N(C)C)cc3)ccc2n1C | n | x | x
COc1ccc(C(CNC(=O)c2cccn2C)N2CCOCC2)cc1 (stereo not given) | n | x | x
NC1(C#Cc2ccc3oc(=O)c(-n4cc(-c5ccsc5)nn4)cc3c2)CCCCC1 | n | x | x
O=C(CSc1nncc2ccccc12)N1CCOCC1 | -543 | n | n
OCc1cn(-c2ccc(Cl)cc2)nn1 | -56.5 | n | n
CCN1CCN(Cc2ccc(NC(=O)c3cc(NC(=O)c4cc(-c5ccc(OC)cc5)n[nH]4)cc(OC)c3)cc2C(F)(F)F)CC1 | n | x | x
CCO/C=C1\SC(=S)N(c2ccc(Cl)cc2)C1=O | -109 | n | n
Cc1cc(C)c2sc(N(CCCN(C)C)C(=O)c3ccc(S(=O)(=O)N(C)C4CCCCC4)cc3)nc2c1 | n | x | x
c1ccc(CC2CCN(c3nc4ccccc4n4nnnc34)CC2)cc1 | n | x | x
Cc1c(Cc2ccccc2)sc(/N=C/c2c(O)ccc3ccccc23)c1C(N)=O | -63.1 | n | n
COc1ccc(OC)c(C2=NOC(C(=O)Nc3ccc4c(c3)OCCO4)C2)c1 (stereo not given) | n | x | x
CCCCC(CC)COC(=O)C(C#N)=C(c1ccccc1)c1ccccc1 (stereo not given) | -232 | n | n
SMILES | Apaf-1 act | Rh110 interf act | Apaf-1 act conf | others
CCCCCCCCCCCCN1[C@@H](CC(=O)O)c2cc(C(F)(F)F)ccc2S1(=O)=O | n | x | x
O=C(NCC(c1ccc(F)cc1)N1CCOCC1)c1cccnc1Sc1ccccc1 (stereo not given) | -57 | n | n
CCOC(=O)c1cc(C(=O)c2cccs2)n2ccc(C(C)=O)cc12 | n | x | x
Cc1[nH]n(-c2ccccc2)c(=O)c1C(=O)c1ccccc1 | n | x | x
Cc1ccc(C(=O)NC2(O)C(=O)c3ccccc3C2=O)cc1C | n | x | x
COc1cc(OC)cc(-c2sc3ccc(OC)cc3c2-c2ccc(OCCN3CCCCC3)cc2)c1 | n | x | x
CCOc1cc(CNc2ccc(N3CCCCC3)cc2)cc(Br)c1OCC(=O)NC(C)(C)C | n | x | x
COC(=O)CCC(=O)OC1(C)C(=O)C2=CN(C3CC3)C(c3ccc(OC)cc3)=CC2=C(Br)C1=O (stereo not given) | n | x | x
CCOC(=O)NNc1ccc2nonc2c1[N+](=O)[O-] | n | x | x
CCOC(=O)c1c(CSC(=N)N)n(-c2ccc(C)cc2)c2cc(Br)c(OC(C)=O)cc12 | n | x | x
O=[N+]([O-])c1cc2c(cc1C=Nc1ccccc1)OCO2 | n | x | x
CN(C)c1ccnc2c[cH-]cc12.[Fe].c1ccc(-[c-]2[c-](-c3ccccc3)[c-](-c3ccccc3)[c-](-c3ccccc3)[c-]2-c2ccccc2)cc1 (stereo not given) | n | x | x
CCN(CC)c1ccc(C=Nc2ccc(N(C)C)cc2)c(O)c1 | n | x | x
CCOC(=O)c1ccc(NC(=O)c2nn(C)cc2Br)cc1 | -148.1 | n | n
COc1ccc2c(c1)c(/C=N/Nc1nc3ccccc3[nH]1)c(C)n2C | n | x | x
Cc1ccc2nc(N(CCCN(C)C)C(=O)c3ccc(S(=O)(=O)N4CCc5ccccc5C4)cc3)sc2c1 | n | x | x
CC(Cc1c[nH]c2ccccc12)C(=O)O (stereo not given) | -351 | n | -120 | Fluor interf act=n
COc1ccc(S(=O)(=O)Nc2ccc(S(=O)(=O)N3CCOCC3)cc2)cc1 | -63.9 | n | n
CC(C)(C)c1ccc(S(=O)(=O)/N=C2\C=C(NS(=O)(=O)c3ccccc3)C(=O)c3ccccc32)cc1 | n | x | x
CC(C)(C)NC(=O)NC(=O)COC(=O)c1nc(-c2ccccc2)n(-c2cccc(C(F)(F)F)c2)n1 | -47 | n | n
Cc1ccc(C(=O)Nc2ccccn2)cc1S(=O)(=O)N1CCOCC1 | n | x | x
CC(=O)c1c(C)[nH]c(C(=O)CSc2ccc(F)cc2)c1C | -212.7 | n | n
CCC(CN(C)C)Oc1cc(NCc2ccccc2)c2ncn(C(C)C)c2c1 (stereo not given) | n | x | x
COc1ccc2c(c1)Cc1sc(NC(C)=O)nc1-2 | n | x | x
O=C(COc1ccc(-c2ccccc2)cc1)NNC(=O)Nc1ccc(F)cc1F | -53.7 | n | n
SMILES | Apaf-1 act | Rh110 interf act | Apaf-1 act conf | others
NC(=O)CSc1nc2scc(-c3ccc(Cl)cc3)c2c(=O)n1Cc1ccccc1 | n | x | x
Cc1cc(F)c(F)c(C(=O)N2CCCCC2C)c1Cl (stereo not given) | -115.7 | n | n
NC(N)=N/N=C/c1ccc(OCc2ccccc2)c(OCc2ccccc2)c1 | n | x | x
CCCCc1cc(=O)oc2cc(OCC(=O)NCCN3CCOCC3)c(Cl)cc12 | n | x | x
COCCN1C=C2C(=O)C(C)(OC(=O)CCC(=O)OC)C(=O)C(Br)=C2C=C1c1ccc(OC)cc1 (stereo not given) | n | x | x | Fluor interf act=n
Cc1ccc(N(CC(=O)N/N=C/c2ccc(OC3CSC3)cc2)S(=O)(=O)c2ccccc2)c(C)c1 | n | x | x
C[C@H](NC(=O)c1ccc(C(C)(C)C)cc1)C(=O)N1CCN(C/C=C/c2ccccc2)CC1 | n | x | x
Cc1ccc(S(=O)(=O)NCCN2CCOCC2)c(C)c1C | -48 | n | n
O=C(c1ccccc1)c1ccc2nc(-c3ccco3)c(-c3ccco3)nc2c1 | n | x | x
